# Bioassay records deposited in PubChem BioAssay by several laboratories.
# AI-2 QS modul = Vibrio harveyi AI-2 quorum sensing modulators, primary screen, JMH597 strain, luminescence/OD600 ratio; AID 2094, 2009; Vibrio harveyi JMH597 AI-2 luminescence/OD600 ratio, 9 h; active compounds read low; strain lacks LuxN and CqsS sensors; 0 = neutral-control median; 300,000 compounds, 0.4% hits; activity change, % at 7.5 µM; in the data active = activity change below about -75%, passing the limit was not always enough; inconclusive = no clear call, values can overlap the other calls;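 also: luminescence divided by OD600 gain over 9 h not by final OD600 alone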
# HSF1 inhib = HSF1 inhibitors in luciferase reporter cells, primary screen, cell-based, NIH3T3, luminescence | NIH3T3-HGL HSE-luciferase, MG132-induced, luminescence 8 h; active compounds read low | activity change, negative = inhibition, % at 7.5 µM (by protocol) | 300,000 compounds, 0.77% hits | AID 2098, 2009;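 active = more than half of replicate wells show activity change below -50%, luminescence cut by over half; inconclusive = some wells, but at most half, below -50%; inactive = no replicate well below -50%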;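 also: luciferase reports HSF-1 transcriptional activity via heat shock element; 0% = median of DMSO wells and -100% = zero luminescence signal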
# ALR H2O2 inh = inhibitors of human ALR sulfhydryl oxidase, primary screen, biochemical, H2O2 detection, HRP-luminol luminescence, single point. AID 485317, 2010. FAD-linked sulfhydryl oxidase ALR (Homo sapiens), P55789. inhibition, % (test concentration not listed). 290,000 compounds, 3.8% hits. purified ALR, DTT oxidation;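 active = mean replicate inhibition above about 79%, with every replicate also reaching it, limit read from the data; inconclusive = only one of the two criteria met; inactive = mean below limit and not every replicate reaching it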
# Target sequence (P55789 whole entry, looked up): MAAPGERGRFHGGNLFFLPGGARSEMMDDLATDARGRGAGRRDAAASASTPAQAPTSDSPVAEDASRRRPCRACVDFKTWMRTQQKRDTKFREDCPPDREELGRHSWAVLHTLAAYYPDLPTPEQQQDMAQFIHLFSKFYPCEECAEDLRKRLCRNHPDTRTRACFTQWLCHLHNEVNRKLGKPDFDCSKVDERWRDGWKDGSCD
# core dimer inh = inhibitors of HCV core protein dimerization, primary screen, biochemical, TR-FRET, high-throughput | TR-FRET GST/Flag-core106 dimerization, 1536-well | inhibition, % at 5 µM | 300,000 compounds, 0.33% hits;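 active = inhibition above the mean of all tested compounds plus 3 SD, set per screening campaign, cut at about 45% in these data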
#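 System – GST-tagged and Flag-tagged HCV core protein residues 1-106 · Repeats – one well for each compound · Technique – TR-FRET 671 and 617 nm emission · Doses – one concentration, 5 µM, in 0.5% DMSO · Times – 4 h, 22.5 °C incubation · Also added – Eu donor and XL665 acceptor anti-tag antibodies · Measure – percent inhibition of core106 dimerization signal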
# PHOSPHO1 inh = PubChem AID 1565; Phosphoethanolamine/phosphocholine phosphatase (Homo sapiens), Q8TCT1; recombinant PHOSPHO1, absorbance phosphatase assay; inhibition, % at 13.3 µM; 290,000 compounds, 1.1% hits; in the data active = inhibition above about 60%
# Target sequence (Q8TCT1 whole entry, looked up): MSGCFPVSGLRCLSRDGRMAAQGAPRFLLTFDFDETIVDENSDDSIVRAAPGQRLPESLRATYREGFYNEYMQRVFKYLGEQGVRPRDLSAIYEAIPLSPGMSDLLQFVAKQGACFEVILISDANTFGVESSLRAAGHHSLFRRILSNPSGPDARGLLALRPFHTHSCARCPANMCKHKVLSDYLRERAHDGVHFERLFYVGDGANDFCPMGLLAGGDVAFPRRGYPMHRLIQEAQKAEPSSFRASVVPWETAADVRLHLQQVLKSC
# HSF-1 act = HSF-1 activators, primary screen, NIH3T3-HGL cells, MG132 stress, luminescence, single point; activation, % at 9 µM; 300,000 compounds, 1.7% hits; NIH3T3-HGL HSF-1 luciferase reporter, 8 h; 100% = twice DMSO control signal;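 active = mean replicate activation of at least 50% with a set share of replicates each reaching 50%; inconclusive = only one of those two conditions met; inactive = mean below 50% and too few replicates reaching it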;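 also: 0% = median of the neutral control wells and 100% = twice that signal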
# * marks the source's active call; other numbers are inactive results; u = inconclusive; x = not tested or not shown. Rows were chosen to be rich in hits. Some 6.8% of all compounds tested hit in one or more screens of this group.
SMILES,AI-2 QS modul,HSF1 inhib,ALR H2O2 inh,core dimer inh,PHOSPHO1 inh,HSF-1 act
CCOC(=O)Cc1csc(NC(=O)c2c(O)c3ccccc3n(CC(C)C)c2=O)n1,25,14,4,9,1,56*
O=C(Nc1ccc(F)cc1Cl)C1CCN(C(=O)Nc2ccccc2)CC1,19,-1,-2,0,41,-6
O=C(Nc1ccc(F)cc1F)N1CCN(CCc2ccccc2)CC1,x,-11,-9,1,68*,-6
COc1ccc(NC2CCCN(C(=O)c3ccc(C)nc3)C2)cc1 (stereo not drawn),34,-1,99*,1,21,-3
COc1ccccc1NC(NC(=O)c1cccnc1)C(Cl)(Cl)Cl (stereo not drawn),4,3,88*,-3,57,15
CC1(C)CC2CC(C)(CN2C(=O)c2cc(-c3ccccc3O)on2)C1 (stereo not drawn),28,5,x,14,-9,32
Cn1c(SCC(=O)Nc2nccs2)nnc1-c1ccccn1,20,-8,-2,5,21,14
CCOC(=O)c1c(C)[nH]c(C)c1S(=O)(=O)NC(CC)CN1CCOCC1 (stereo not drawn),13,-7,-2,-5,65*,4
O=C(OC1CCCCC1=O)c1ccc(F)c(S(=O)(=O)N2CCOCC2)c1 (stereo not drawn),29,-5,13,-2,x,13
Cc1cccc(-c2nc(CS(=O)CC(=O)NCC3CCCO3)c(C)o2)c1 (stereo not drawn),4,-2,x,-8,-3,20
Cc1cc(C)nc(SCCc2ccncc2)n1,18,-9,x,-1,13,-12
COc1ccc(N(C)C(=O)C2CCCN2S(=O)(=O)c2cccc3nsnc23)c(OC)c1 (stereo not drawn),-4,-2,-9,-5,64*,-2
O=C(c1ccc2nccnc2c1)N1CCCC(Nc2ccc(F)c(F)c2)C1 (stereo not drawn),3,22,2,-18,13,59*
O=C(CSC1=NS(=O)(=O)c2cc(F)ccc2N1)Nc1ccccc1,22,-7,x,4,x,-15
O=C(CSc1nc2ccc(Cl)cc2[nH]1)NC1CCCC1,7,15,-4,-9,23,44
O=C(OC1CCCCC1)c1ccc2c(c1)C1C=CCC1C(C(=O)O)N2 (stereo not drawn),x,x,x,x,83*,x
Cn1cc(Cl)c(-c2n[nH]c(=S)n2C2CCCCC2)n1,28,-3,7,2,-10,-20
O=C(C1CCOCC1)N1CCC(CO)(CCc2ccccc2)CC1,15,-3,13,-4,35,1
O=c1[nH][nH]c2ccccc2c1=O,17,-4,-6,-1,-10,2
O=C(NC1CCCCCCC1)c1ccccc1O,29,6,x,3,18,1
COc1ccc(OC)c(C2=NOC(C(=O)N3CCCc4ccccc43)C2)c1 (stereo not drawn),16,-1,38,-1,-29,4
Cc1cccc(-n2nnc(C(=O)NCc3ccc4c(c3)OCO4)c2N)c1,7,2,-15,0,60*,-3
CC1CC(C)(C)N(C(=O)NC2CCCCC2)c2ccccc21 (stereo not drawn),14,11,15,-7,-16,57*
CCOc1ccc(N2C(=O)CSC2=S)cc1,0,-2,-41,-7,x,14
COc1ccc(C(=O)NC(=S)NNC(=O)c2cnccn2)cc1OC,30,-7,98*,-7,2,-8
SMILES,AI-2 QS modul,HSF1 inhib,ALR H2O2 inh,core dimer inh,PHOSPHO1 inh,HSF-1 act
FC(F)(F)c1ccccc1-n1c(-c2cnccn2)n[nH]c1=S,4,-4,43,3,74*,-1
COc1cccc(NC(=O)Cn2c(=O)oc3cc(S(=O)(=O)N4CCCC4)ccc32)c1,7,-56*,-5,-2,47,-68
O=C(Cc1ccc(Cl)cc1)N1CCc2ccccc2C1,17,45,x,3,x,59*
CSCc1c(C(=O)OCC(=O)NC2CCCCC2)oc2ccccc12,x,x,0,x,x,x
CC(C)c1ccc(NC(=S)Nc2cccc3ccccc23)cc1,7,-68*,-23,8,16,-72
Cc1cccc(NC(=O)CSc2nc3c([nH]c4ccccc43)c(=O)n2C)c1,3,6,x,11,11,0
O=C(NC1CCCCC1)C(=O)c1c[nH]c2ccccc12,1,26,-1,3,29,11
Cc1ccc2c(Cl)c(C(=O)Nc3cccnc3)sc2c1,13,9,-9,5,10,10
O=C(NC1CCCCC1)C1CCN(S(=O)(=O)c2cccc3nonc23)CC1,10,0,-18,1,24,0
CC(C)C(=O)N(c1ccc2oc(=O)sc2c1)S(=O)(=O)c1cccs1,-10,-2,18,0,87*,-14
CCC(=O)c1ccc(OC(=O)N2CCOCC2)cc1,8,5,-9,14,x,12
COC(=O)c1ccccc1NC(=S)N(Cc1ccc2c(c1)OCO2)Cc1cc2cc(OC)ccc2[nH]c1=O,9,9,0,12,1,21
Cc1cc(S(=O)(=O)NCc2ccccc2)ccc1OCC(=O)NCC1CCCO1 (stereo not drawn),21,-5,-10,-2,38,5
Cc1ccc(C(=O)NCC(=O)OCc2cccc(Br)c2)cc1,7,-1,-2,1,x,-6
Nc1cccc(Nc2ccccc2)c1,25,-5,99*,-10,39,1
COc1ccc(OC)c(C2CC(=O)N3CN(c4cccc(Cl)c4)CSC3=C2C#N)c1 (stereo not drawn),9,15,-5,19,94*,2
Nc1ccc(Cl)cc1/C(=N/O)c1ccccc1,8,-7,97*,1,37,6
O=C(Nc1ccc(O)cc1)c1ccc(C(=O)c2ccccc2)o1,-19,17,97*,-4,29,26
